In ChEMBL document CHEMBL4007469, “Design and synthesis of dalbergin analogues and evaluation of anti-osteoporotic activity” (Bioorg Med Chem Lett, 2017):
pEC50: −log10 of the molar value. The source made the active and inactive calls. The rule behind the calls is not given here.

Experiments:
[1] = Induction of osteoblast differentiation in mouse calvarial cells assessed as increase in ALP activity using PNPP as substrate after 48 hrs; assay type: functional, cell-based; conditions: Calvarial cell
[2] = Induction of osteoblast differentiation in mouse calvarial cells assessed as compound concentration required for maximum increase in ALP activity using PNPP as substrate after 48 hrs; assay type: functional, Calvarial cell
Calvarial cell = assay: Induction of mineralization in mouse calvarial cells assessed as calcium nodule formation at Emax incubated for 12 days by alizarin red-S staining based spectrophotometric method; assay type: functional
Summary of the method: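 Primary mouse calvarial osteoblasts treated with or without compound for 12 days, fixed in 4% formaldehyde, stained with alizarin red-S, and the stain extracted and quantified by the acetic acid method.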

Compound | pEC50 [1] | Concentration giving maximal ALP increase [2] [pM] | Activity (Calvarial cell)
COc1cc2oc(=O)cc(-c3ccccc3)c2cc1OCCCl | 7.71 | 1 | 
COc1cc2oc(=O)cc(-c3ccccc3)c2cc1OCCCN1CCCCC1 | 8.12 | 1 | Active
COc1cc2oc(=O)cc(-c3ccccc3)c2cc1OC(=O)Cc1cccs1 | 8.13 | 10000 | 
COc1cc2oc(=O)cc(-c3ccccc3)c2cc1OCCCBr | 8.23 | 100 | Active
COc1cc2oc(=O)cc(-c3ccccc3)c2cc1OCCN1CCOCC1 | 7.93 | 1 | Active
COc1cc2oc(=O)cc(-c3ccccc3)c2cc1OCCCCCN1CCOCC1 | 6.05 | 10000 | Active
CCN1CCN(CCCOc2cc3c(-c4ccccc4)cc(=O)oc3cc2OC)CC1 | 7.55 | 10000 | 
COc1cc2oc(=O)cc(-c3ccccc3)c2cc1OCCCCCN1CCCCC1 | 7.97 | 1 | Active
C/C=C(\C)C(=O)Oc1cc2c(-c3ccccc3)cc(=O)oc2cc1OC | 8.96 | 1e+06 | 
COc1cc2oc(=O)cc(-c3ccccc3)c2cc1OC(=O)c1ccc(Br)cc1 | 9.10 | 1e+06 | 
COc1cc2oc(=O)cc(-c3ccccc3)c2cc1OCCCN1CCN(C)CC1 | 8.03 | 100 | 
CCN1CCN(CCCCCOc2cc3c(-c4ccccc4)cc(=O)oc3cc2OC)CC1 | 4.91 |  | 
CCN1CCN(CCOc2cc3c(-c4ccccc4)cc(=O)oc3cc2OC)CC1 | 7.87 | 1 | Active
COc1cc2oc(=O)cc(-c3ccccc3)c2cc1OCCCCCBr | 8.24 | 10000 | Active
COc1cc2oc(=O)cc(-c3ccccc3)c2cc1OCCN1CCN(C)CC1 | 7.83 | 1 | Active
